# Bioassay records from PubChem.
# RAD52 inh: RAD52 (human) annealing inhibition | P43351 | recombinant RAD52 DNA annealing, FRET fluorescence | inhibition, % at 18.7 µM | 360,000 tested, 0.46% active | AID 651710;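 active means every replicate showing at least 50% inhibition; inconclusive means mean inhibition at least 50% but not in every replicate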
# GSIS activator: GLuc luminescence reporter in INS-1E cells, primary screen for activators of glucose-dependent secretion of insulin | AID 743287 | activation, % at 16.6 µM | INS-1E GLuc reporter insulin secretion, 2-3 h | 370,000 tested, 0.61% active;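 active means lowest replicate activation of at least 40%, so every replicate reaches that level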;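 further: 0% = median of neutral control wells and 100% = median of IBMX positive control wells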
# MLL AF4-AF9 inh: MLL-AF4/AF9 protein interaction inhibition; P42568; AlphaScreen, biotin-AF4 peptide binding to FLAG-AF9; inhibition, % at 10 µM; 350,000 tested, 0.47% active; AID 651704;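 active means every replicate reaching a set inhibition limit, whatever the replicate mean, cut at about 25% in these data; inconclusive means mean inhibition reaches that limit but some replicates miss it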;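 further: 0% = plate neutral control median and 100% = total signal loss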
# Target sequence (P42568 whole entry, looked up): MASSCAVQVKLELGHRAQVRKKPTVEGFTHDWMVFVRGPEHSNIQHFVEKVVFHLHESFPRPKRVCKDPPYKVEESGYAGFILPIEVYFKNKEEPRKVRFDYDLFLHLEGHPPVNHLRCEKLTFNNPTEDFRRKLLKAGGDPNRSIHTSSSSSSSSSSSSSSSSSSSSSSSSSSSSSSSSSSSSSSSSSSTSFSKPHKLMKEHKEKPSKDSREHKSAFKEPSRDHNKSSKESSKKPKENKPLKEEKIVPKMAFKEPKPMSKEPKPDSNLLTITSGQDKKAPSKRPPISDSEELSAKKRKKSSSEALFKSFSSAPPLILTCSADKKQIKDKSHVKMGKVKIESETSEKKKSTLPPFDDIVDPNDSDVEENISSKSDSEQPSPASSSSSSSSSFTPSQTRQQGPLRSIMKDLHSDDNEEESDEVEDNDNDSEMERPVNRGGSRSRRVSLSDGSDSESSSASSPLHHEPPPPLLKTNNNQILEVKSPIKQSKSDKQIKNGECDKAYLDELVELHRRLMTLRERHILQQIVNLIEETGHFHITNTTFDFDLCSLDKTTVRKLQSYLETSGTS
# S100A4 inh HTS: inhibitors of human S100A4 binding to myosin IIA peptide; P26447; S100A4/TAMRA-MyoIIA peptide fluorescence polarization; inhibition, % at 10.7 µM; 360,000 tested, 0.14% active; AID 652163;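 active means mean inhibition of at least 70% across replicates, with every replicate also reaching that level; inconclusive means mean inhibition reaches 70% but some replicates fall short; inactive means mean inhibition below 70%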
#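 Test system: S100A4 monomer protein; Medium: HEPES pH 7.2 with CaCl2, KCl, NaCl, DTT, Triton; Probe or stimulus: TAMRA-labelled myosin IIA heavy-chain peptide probe, 5 nM; Doses: one dose per compound; Times: polarization read 5 min after assay mix addition, stable 5–60 min; Benchmarks: neutral control DMSO, positive control TFP.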
# ERAP1 HTS inh: inhibitors of human ERAP1 aminopeptidase. recombinant ERAP1, Leu-AMC fluorescence, 60 min. inhibition, % at 10.7 µM. 340,000 tested, 0.15% active;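 active means mean replicate inhibition of at least 30%, or all replicates individually reaching that 30% level; inactive means mean below 30% and not every replicate reaching it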;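 further: 0% = neutral control wells and 100% = L-leucinethiol positive control wells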
# * marks the source's active call; other numbers are inactive results; ? = inconclusive; · = no result shown; ! = not active in a repeat. Hits are enriched below; roughly 1.5% of the tested compounds scored in any of these assays.
SMILES,RAD52 inh,GSIS activator,MLL AF4-AF9 inh,S100A4 inh HTS,ERAP1 HTS inh
CCCc1cn([C@H]2C[C@@H]3O[C@@H](CO)CC[C@@H]3O[C@@H]2CCc2ccc(-c3cccc(OC)c3)cc2)nn1,-52,·,-1,-3,-3
CC(=O)N(C)C[C@H]1Oc2ccc(NS(C)(=O)=O)cc2CC(=O)N(C)C[C@@H]1C,·,21,·,·,·
CCc1nn2c(=O)cc(COc3ccc(NC(=O)c4ccco4)cc3)nc2s1,-35,2,-1,8,2
C[C@@H]1CCCCO[C@@H](CN(C)Cc2ccc3c(c2)OCO3)[C@H](C)CN([C@@H](C)CO)C(=O)c2cc(NC(=O)Nc3ccc(C(F)(F)F)cc3)ccc2O1,51*,15,3,7,-2
CCc1nc2ccc(C(=O)NCCCN3CCCC3=O)cn2c1N(CCC(C)C)CCN(C)C,-10,49*,-2,-3,-8
NS(=O)(=O)c1ccc(N/N=C2/CCCCC2C2CCCCC2)c([N+](=O)[O-])c1 (stereo not given),1,·,30*,-1,-3
CCC(C)N1C(=O)S/C(=C/c2ccc(N3CCOCC3)cc2C)C1=O (stereo not given),-15,9,26*,-9,7
OCCN1CCN(CC(O)COCCOc2ccc(Br)cc2)CC1 (stereo not given),-10,0,7,-7,1
Cc1cccc(S(=O)(=O)N2C[C@@H]3N[C@H](C2)C3c2ccc(-c3cccc(C#N)c3)cc2)c1 (stereo not given in full),54*!,-28,-1,-10,0
CCc1nnc(NC(=O)c2cc(S(=O)(=O)N3CCOCC3)ccc2N2CCCCC2)s1,-9,4,-2,-2,56*
O=C(CSc1nc2ccccc2c(=O)n1-c1ccccc1)NCc1ccc2c(c1)OCO2,·,110*,·,·,·
COCC(=O)N1C[C@H]2[C@@H](c3ccccc31)[C@H](CO)N2C(=O)Nc1ccccc1F,-3,0,-1,5,2
COc1cc(C(F)(F)F)c(C(=O)NCc2cccc(Cl)c2)cn1,-3,48*,-2,-2,3
O=C1N[C@H](Cc2ccccc2)COCn2nncc2CC[C@H]1Cc1ccccc1,6,2,-1,3,1
Cc1ccc(S(=O)(=O)N[C@@H]2C=C[C@H](CC(=O)NCc3ccc(Cl)c(Cl)c3)O[C@H]2CO)cc1,8,0,-2,2,1
CCCC(=O)Nc1ncnc2c1ncn2[C@@H]1O[C@@H]2COP(=O)(O)O[C@H]2[C@H]1OC(=O)CCC,-8,·,-2,4,-1
CCOC(=O)c1cnc2ccc(OCC)cc2c1N1CCN(c2ccccc2)CC1,·,71*,·,·,·
O=C(C[C@@H]1CC[C@H]2[C@@H](COC[C@@H](O)CN2Cc2ccc(Cl)cc2)O1)Nc1nccs1,15,-10,3,-3,-1
CN(C(=O)c1ccc2c(c1)OCO2)C1(C)CCS(=O)(=O)C1 (stereo not given),-17,8,-35,-3,-1
COc1ccc(-c2ccc(SCC(=O)Nc3cc(C)on3)nn2)cc1OC,·,57*,·,·,·
COc1ccc(S(=O)(=O)N2CCC3(CC2)CN(C(=O)c2cccnc2)[C@H](CO)c2c3c3ccc(OC)cc3n2C)cc1,-14,-14,16,5,0
C[C@H](NC(=O)C[C@@H]1CC[C@H](NC(=O)C2CCOCC2)[C@@H](CO)O1)c1ccccc1,-3,-1,2,111*,1
COc1ccc(NC(=O)C2CCN(S(=O)(=O)c3cccc4nonc34)CC2)cc1OC,-10,-6,26*,1,-5
C[C@H]1CN([C@@H](C)CO)C(=O)c2cc(C#CC3CC3)cnc2O[C@@H]1CN(C)C(=O)C1CCCCC1,·,-9,·,·,·
COCC#Cc1ccc([C@H]2[C@H]3CN(C(=O)Nc4cc(F)ccc4F)CC(=O)N3[C@H]2CO)cc1,·,3,·,·,·
SMILES,RAD52 inh,GSIS activator,MLL AF4-AF9 inh,S100A4 inh HTS,ERAP1 HTS inh
O=C1C2C(c3ccccc3)CC=CC2[C@H](c2ccc3ccccc3c2)N1Cc1ccccc1 (stereo not given in full),-14,·,-5,-3,1
CCOc1nc(NC(=O)NS(=O)(=O)Oc2ccccc2Cl)nc(-c2ccccc2)n1,·,60*,·,·,·
CN(C)C(=O)COC(=O)c1cccnc1Nc1ccccc1F,-11,80*,0,-6,7
O=C(COc1cc(F)ccc1[N+](=O)[O-])Nc1ccc(N2CCOCC2)cc1,3,-5,3,-1,7
Cc1noc(C)c1S(=O)(=O)N(C)C[C@@H]1OCCCC[C@@H](C)Oc2ccc(NC(=O)Nc3ccc(F)cc3)cc2C(=O)N([C@@H](C)CO)C[C@@H]1C,10,-11,-1,-7,1
COc1ccc(CN(C)C[C@@H]2Oc3ccc(NC(=O)Nc4ccc5c(c4)OCO5)cc3CC(=O)N([C@@H](C)CO)C[C@H]2C)cc1,39,-7,27*,13,-3
O=C(Nc1ccc2c(c1)OCO2)N1C[C@@H]2N[C@H](C1)C2c1ccc(-c2ccccc2)cc1 (stereo not given in full),68*,0,31*,34,·
C=CCNc1nc(Cl)nc(Nc2ccc(OC)cc2)n1,·,65*,·,·,·
O=C(COc1ccc(S(=O)(=O)N2CCOCC2)cc1Cl)N1CCCC1,-10,-4,42*,-1,-7
CCCN(C)C[C@@H]1OCCCC[C@@H](C)Oc2ccc(NC(=O)Nc3ccc4c(c3)OCO4)cc2C(=O)N([C@H](C)CO)C[C@H]1C,31,5,25*,8,0
COc1ccc(C2=Nn3c(nnc3-c3ccncc3)SC2)cc1OC,·,85*,·,·,·
COc1ccc(NC(=O)COc2ccc(/C=C/c3cc[n+](C)cc3)cc2OC)cc1,35,8,4,-1,28
COc1ccc(-c2ccc3c(c2)[C@@H]2[C@@H](CCN2C(=O)Nc2ccc(F)cc2)[C@H](CO)N3C)cc1,37,-47,30*,-8,-4
CN1CCN(c2ccc(NC(=O)c3cc([N+](=O)[O-])ccc3N3CCOCC3)cc2)CC1,5,6,8,8,4
COc1ccc(S(=O)(=O)N(C)C[C@@H]2OCCCC[C@@H](C)Oc3ccc(NS(=O)(=O)c4ccc(Cl)cc4)cc3C(=O)N([C@@H](C)CO)C[C@H]2C)cc1,6,-8,-4,-3,2
CCOC(=O)c1cnc2ccc(Cl)cc2c1Nc1ccc(S(=O)(=O)Nc2ncccn2)cc1,·,40*,·,·,·
CN1CCN(C(=O)C[C@@H]2CC[C@H]3[C@@H](COC[C@H](O)CN3CC3CCCC3)O2)CC1,-3,13,-10,-1,-2
O=S(=O)(c1cccc(Cl)c1)N1[C@@H]2CNC[C@H]1C2c1ccc(-c2cccc(F)c2)cc1 (stereo not given in full),54*!,-1,0,-21,1
O=C1[C@H](Cc2ccc(C(F)(F)F)cc2)CCn2cc(nn2)COC[C@H]2CCCCN12,·,13,·,·,·
COc1ccc(-c2ccc3c(N)c(C(=O)c4ccc(OC)c(OC)c4)sc3n2)cc1,·,172*,·,·,·
C[C@@H]1CCCCO[C@@H](CN(C)CC2CCCCC2)[C@H](C)CN([C@@H](C)CO)C(=O)c2cc(NC(=O)Nc3ccccc3)ccc2O1,-7,-10,1,9,-34
Cn1c(=O)c2cc(NC(=S)NCc3ccccc3F)ccc2n1Cc1ccccc1,-4,-13,-2,1,-6
CN(C)CC(=O)N[C@H]1CC[C@@H](CC(=O)NCc2ccc(Cl)cc2)O[C@@H]1CO,1,10,0,82*,3
c1ccc(C2=Nc3c(ccc4ccccc34)C(c3ccncc3)=NN2)cc1,-7,·,34*,-7,0
